# Key:
# Aromatase [1] = target: T1, Aromatase (Homo sapiens, UniProt P11511); experiment: Ratio of letrozole IC50 to compound IC50 for human placental microsome aromatase
# T1 sequence (P11511 whole entry): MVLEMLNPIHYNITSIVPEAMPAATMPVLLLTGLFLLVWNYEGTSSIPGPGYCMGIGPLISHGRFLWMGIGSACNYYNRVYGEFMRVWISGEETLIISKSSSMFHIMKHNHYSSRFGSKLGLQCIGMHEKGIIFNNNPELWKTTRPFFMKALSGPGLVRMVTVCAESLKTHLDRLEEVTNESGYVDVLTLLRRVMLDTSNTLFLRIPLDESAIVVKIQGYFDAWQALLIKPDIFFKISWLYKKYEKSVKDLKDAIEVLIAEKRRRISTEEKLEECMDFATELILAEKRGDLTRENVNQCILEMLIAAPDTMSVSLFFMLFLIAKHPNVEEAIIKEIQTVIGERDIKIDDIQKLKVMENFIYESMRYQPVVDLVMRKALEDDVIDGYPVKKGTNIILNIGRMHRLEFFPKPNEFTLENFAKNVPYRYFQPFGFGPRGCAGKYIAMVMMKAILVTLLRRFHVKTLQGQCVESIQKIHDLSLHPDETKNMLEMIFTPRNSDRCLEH
# How it was run: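 Both IC50s come from the human placental microsome aromatase assay with estrone measured by ELISA. Each IC50 is the mean of at least three experiments, each run in triplicate.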
# Aromatase [2] = target: T1, Aromatase; experiment: Inhibition of human placental microsome aromatase after 30 mins by ELISA
# How it was run: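 Aromatase (P450 arom) source: human placental microsomes. Activity read as estrone formed, quantified by a commercial estrone enzyme immunoassay (ELISA). Values are means of at least three experiments, each run in triplicate.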
SMILES,IC50 (Aromatase [2]) [nM],Ratio IC50 (Aromatase [1])
COc1ccc2cc(Cn3ccnc3)n(-c3ccc(F)cc3)c2c1,48.9,0.3378
Cc1ccc2cc(Cn3ccnc3)n(-c3ccc(C#N)cc3)c2c1,27,0.612

# More lines, in order of falling IC50 (Aromatase [2]), values ahead:
IC50 (Aromatase [2]) [nM],SMILES,Ratio IC50 (Aromatase [1])
203,COc1ccc(-n2c(Cn3ccnc3)cc3ccc(Cl)cc32)cc1,0.0813
139,COc1ccc(-n2c(Cn3ccnc3)cc3ccc(C)cc32)cc1,0.1192
77.4,COc1ccc(-n2c(Cn3ccnc3)cc3ccccc32)cc1,0.2137
21.4,Cc1ccc2cc(Cn3ccnc3)n(-c3ccccc3)c2c1,0.7728
